Test results from ChEMBL document CHEMBL1147849, “Synthesis and recognition of novel isonucleoside triphosphates by DNA polymerases” (Bioorg Med Chem, 2007).
Activity calls are given as the source filed them. The calls are words filed in the database; no cut-off is given here.

Experiments:
Thermus aquaticus = experiment: Inhibition of Thermus acquaticus DNA polymerase-mediated DNA synthesis assessed as DNA chain termination
Procedure, shortened: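 Taq polymerase primer extension: 25-mer template (A, T, G or C at the first target site) and 5′-FITC 17-mer primer, 20 pmol each. Buffer was 50 mM KCl, 10 mM Tris–HCl pH 9.0, 1.5 mM MgCl₂, 0.1% Triton X-100. Triphosphate or dNTPs 1 nmol each, 2 U enzyme, 50 °C for 1.5 h. Read-out by denaturing polyacrylamide gel electrophoresis.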

[1] = Inhibition of 9 Nm DNA polymerase-mediated DNA synthesis assessed as DNA chain termination
Procedure, shortened: (§1)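 25-mer template (four variants, each with A, T, G or C at the first target site) annealed to a 5′-FITC 17-mer primer, 20 pmol each. Annealing was done by cooling quickly from 90 to 0 °C in buffer: 10 mM KCl, 10 mM (NH₄)₂SO₄, 20 mM Tris–HCl pH 8.8, 2 mM MgSO₄, 0.1% Triton X-100. Reactions held triphosphate or dNTPs (1 nmol each) and 2 U polymerase, 50 °C, 1.5 h. Products were resolved by denaturing PAGE.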

[2] = Activity of 9 Nm DNA polymerase enzyme
Procedure, shortened: (§2)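 Kinetics with 9°N DNA polymerase at 0.01 U/µL in the supplier's buffer. Primer was annealed to template 2 (T at the target site), 2 µM primer–template complex, with varying concentrations of dATP or the isonucleoside triphosphate.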

[3] = Ratio of Vmax to Km for 9 Nm DNA polymerase; procedure, shortened: as §2
[4] = Inhibition of Therminator DNA polymerase-mediated DNA synthesis assessed as DNA chain termination; procedure, shortened: as §1
[5] = Inhibition of Vent(exo-) DNA polymerase-mediated DNA synthesis assessed as DNA chain termination; procedure, shortened: as §1
[6] = Inhibition of Deep Vent(exo-) DNA polymerase-mediated DNA synthesis assessed as DNA chain termination; procedure, shortened: as §1

Structure (SMILES) | Activity (Thermus aquaticus) | Activity [1] | also measured
C=CCOC[C@@H]1O[C@@H](COP(=O)(O)OP(=O)(O)OP(=O)(O)O)[C@H](O)[C@H]1n1cc(C)c(=O)[nH]c1=O | Active | Active | –
Nc1ncnc2c1ncn2[C@H]1C[C@H](O)[C@@H](COP(=O)(O)OP(=O)(O)OP(=O)(O)O)O1 | – | – | Km [2]: 0.78 µM; Vmax [2]: 6.73 %/min; Vmax/Km [3]: 8.63e+06 M⁻¹
Nc1ncnc2c1ncn2[C@@H]1CO[C@H](COP(=O)(O)OP(=O)(O)OP(=O)(O)O)[C@H]1O | Active | inactive | Activity [4]: inactive; Activity [5]: inactive; Activity [6]: Active
Nc1nc2c(ncn2[C@H]2CO[C@@H](CCOP(=O)(O)OP(=O)(O)OP(=O)(O)O)[C@@H]2O)c(=O)[nH]1 | Active | Active | –
Cc1cn([C@H]2CO[C@@H](CCOP(=O)(O)OP(=O)(O)OP(=O)(O)O)[C@@H]2O)c(=O)[nH]c1=O | Active | Active | –
Nc1ccn([C@H]2CO[C@@H](CCOP(=O)(O)OP(=O)(O)OP(=O)(O)O)[C@@H]2O)c(=O)n1 | Active | Active | –
